Compound activity (PubChem)
TRPC4 potent: positive allosteric modulators of TRPC4, primary screen, cell-based, mouse TRPC4beta, HEK293 mu-opioid, Fluo-4 calcium; Short transient receptor potential channel 4 (Mus musculus), Q9QUQ5; DAMGO EC20, Fluo-4 Ca2+ flux; hits give high values; B-score at 10 µM; 0.42% of 310,000 active; AID 2227, 2009;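 active means B-score of calcium response area above 5 SD of library B-scores, with initial fluorescence ratio within 5 SD of library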
Target sequence (Q9QUQ5 whole entry, looked up): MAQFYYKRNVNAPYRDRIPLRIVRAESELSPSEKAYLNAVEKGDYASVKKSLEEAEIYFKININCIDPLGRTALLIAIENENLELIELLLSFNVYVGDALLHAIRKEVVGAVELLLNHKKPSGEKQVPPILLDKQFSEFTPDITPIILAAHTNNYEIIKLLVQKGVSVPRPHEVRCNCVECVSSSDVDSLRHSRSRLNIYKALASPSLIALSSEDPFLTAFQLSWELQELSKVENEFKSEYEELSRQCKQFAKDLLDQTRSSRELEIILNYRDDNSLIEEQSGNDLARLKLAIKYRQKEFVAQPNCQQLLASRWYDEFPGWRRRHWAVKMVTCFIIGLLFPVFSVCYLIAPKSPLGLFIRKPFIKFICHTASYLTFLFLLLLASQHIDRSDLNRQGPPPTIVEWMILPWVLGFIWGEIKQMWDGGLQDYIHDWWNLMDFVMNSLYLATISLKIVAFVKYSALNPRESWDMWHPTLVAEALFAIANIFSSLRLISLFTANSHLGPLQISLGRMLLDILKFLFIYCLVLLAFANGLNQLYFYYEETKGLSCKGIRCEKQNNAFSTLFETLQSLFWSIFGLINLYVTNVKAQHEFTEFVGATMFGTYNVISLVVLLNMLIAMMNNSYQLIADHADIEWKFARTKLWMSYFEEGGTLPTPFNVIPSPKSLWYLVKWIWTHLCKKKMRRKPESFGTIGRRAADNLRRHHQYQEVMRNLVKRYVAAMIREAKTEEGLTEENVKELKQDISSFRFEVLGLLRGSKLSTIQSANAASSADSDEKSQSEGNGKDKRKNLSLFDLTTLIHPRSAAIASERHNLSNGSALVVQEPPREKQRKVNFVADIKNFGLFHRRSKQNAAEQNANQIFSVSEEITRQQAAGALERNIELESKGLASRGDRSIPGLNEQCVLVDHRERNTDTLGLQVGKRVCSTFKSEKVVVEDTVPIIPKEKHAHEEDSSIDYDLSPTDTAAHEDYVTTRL
TRPC6 activator: mouse TRPC6 channel activators, primary screen, cell-based, HEK293, membrane potential dye; B-score at 10 µM; 0.13% of 310,000 active; HEK293-TRPC6 membrane potential dye fluorescence; hits give high values; Short transient receptor potential channel 6 (Mus musculus), Q61143; AID 2550, 2010;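 active means B-score of the integrated fluorescence ratio above library mean plus 3 SD, and starting fluorescence ratio within library mean plus 5 SD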;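 further: higher score means more depolarization so channel activation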
TRPC4 inh: inhibitors of mouse TRPC4 channel, primary screen, Fluo4 calcium, HEK293 TRPC4beta/mu-opioid cells. Short transient receptor potential channel 4 (Mus musculus), Q9QUQ5. 0.39% of 300,000 active. DAMGO-evoked Fluo4 calcium flux; hits give low values. B-score at 10 µM;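 active means B-score over 3 SD under the library average, no early fluorescence shift, positive overall ratio signal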
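Assay system: TRPC4beta/mu-opioid receptor HEK293 cell line; compound dosing: single concentration per test compound; detection: Fluo4 Ca2+ flux fluorescence; evaluation: per-well B score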
TRPC4 agonist: activators of mouse TRPC4 channel, primary screen, Fluo4 calcium, HEK293 TRPC4beta/mu-opioid cells | Short transient receptor potential channel 4 (Mus musculus), Q9QUQ5 | Fluo4 calcium fluorescence; hits give high values | B-score at 10 µM | AID 2237, 2010 | 0.49% of 310,000 active;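 active means B-score above 5 SD of library B-scores, and initial fluorescence ratio not above library mean plus 5 SD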;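 further: positive B-score marks a calcium rise read as TRPC4 activation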
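Assay system: HEK293 stable line with TRPC4beta plus mu-opioid receptor. Times: dye 45 min RT, read 110 s. Measured by: kinetic Fluo4 calcium fluorescence. Measure: B score of integrated ratio. Controls: assay buffer as low control, maximal DAMGO as high control.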
TRPC6 inhibitor: mouse TRPC6 channel inhibitors, primary screen, cell-based, HEK293, membrane potential dye. Short transient receptor potential channel 6 (Mus musculus), Q61143. ACh-evoked depolarization; hits give low values. B-score at 10 µM. 1.1% of 310,000 active;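 active means B-score under library mean minus 3 SD, initial fluorescence not abnormally high, positive integrated signal ratio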;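 further: B-score derived from integrated fluorescence ratio over the kinetic read; more negative B-score means stronger inhibition of depolarization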
DNA FID counter: compounds displacing fluorescent DNA intercalator, primary screen, artefact control for HCV NS3 helicase inhibitor project, biochemical, FID fluorescence; DNA fluorescent intercalator displacement; inhibition, % at 7.9 µM; 0.17% of 290,000 active; in the data active means inhibition above about 37%;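 further: higher means more ethidium bromide displaced from hairpin DNA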
TRPC4 sel inh 2: second check of whether TRPC6 inhibitors also affect mouse TRPC4; shares compounds with TRPC6 inhibitor; HEK293 TRPC4/MOR, membrane potential dye fluorescence; channel activated by saturating DAMGO dose; inhibition, % at 10 µM; 42% of 920 active; AID 2776;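 active means compounds whose fluorescence signal differed from control wells by over 3 SD, either direction, in both duplicate plates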
TRPC4 spec: mouse TRPC4 modulation by TRPC6 hits, confirmation, selectivity assay for TRPC6 inhibitor project, cell-based, HEK293 TRPC4/mu-opioid, membrane potential dye; 61% of 920 active; activity change, negative = inhibition, % at 10 µM; shares compounds with TRPC6 inhibitor; membrane potential fluorescence;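 active means rise or fall in signal beyond 3 SD of buffer-only wells in both replicate plates, either sign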;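 further: integrated kinetic ratio of fluorescence range over baseline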
HEK293 MPD ctr 2-1: nonspecific membrane potential effects, parental HEK293, confirmation, counter-screen for TRPC6 inhibitor project, cell-based, second counter screen. 31% of 920 active. parental HEK293 membrane potential dye fluorescence; maximal acetylcholine challenge after compound addition. shares compounds with TRPC6 inhibitor. AID 2779, 2010. signal change vs control, % at 10 µM;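 active means membrane potential signal moving either way by over 3 SD of the maximum-effect control, in both duplicate plates, meaning non-specific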
HEK293 MPD ctr-1: membrane potential modulation in parental HEK293, confirmation, counter-screen for TRPC6 inhibitor project, cell-based | shares compounds with TRPC6 inhibitor | parental HEK293 membrane potential dye fluorescence | membrane potential signal change, % at 10 µM | 60% of 920 active | AID 2780, 2010;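 active means membrane potential signal shifting up or down by more than 3 SD of buffer-only wells, on both duplicate plates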
HEK293 MPD ctr-2: parental HEK293 membrane potential modulation, confirmation, counter-screen for TRPC6 modulator project, cell-based; shares compounds with TRPC6 inhibitor; membrane potential dye fluorescence; membrane potential signal change, % at 10 µM; 51% of 2,400 active; AID 488924, 2010;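 active means membrane potential signal moves up or down beyond 5 SD from buffer-only wells, on both duplicate plates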
HEK293 MPD ctr 2-2: second counter-screen for TRPC6 modulators: effect in parental HEK293 cells; AID 488926; 14% of 2,400 active; membrane potential dye fluorescence; after compound, maximal acetylcholine stimulation; shares compounds with TRPC6 inhibitor; inhibition, % at 10 µM;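 active means membrane potential signal drops by more than 5 SD from the mean control signal, in both duplicate plates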
TRPC4/MOR mod: TRPC4 modulation by TRPC6 hit compounds, confirmation, selectivity assay for TRPC6 modulator project, cell-based, HEK293 TRPC4/mu-opioid, membrane potential dye, mouse; shares compounds with TRPC6 inhibitor; AID 488927, 2010; 69% of 2,400 active; membrane potential fluorescence; percent change from control (negative = decrease, positive = increase), % at 10 µM;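 active means membrane potential signal moved up or down beyond 5 SD of buffer control wells, in both duplicate plates, actives on both sides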
TRPC4/MOR inh 2: second selectivity test of TRPC6 modulators against mouse TRPC4. HEK293 TRPC4/mu-opioid, membrane potential dye fluorescence; stimulated with maximal-effect DAMGO. 55% of 2,400 active. inhibition, % at 10 µM. shares compounds with TRPC6 inhibitor;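 active means drop in membrane potential signal beyond 5 SD of the control wells in both duplicate plates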;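 further: TRPC4 counter screen for TRPC6 hits run under conditions tuned for TRPC6 not TRPC4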
TRPC6 inh conf: mouse TRPC6 channel inhibitors, confirmation, HEK293 cells, membrane potential dye, duplicate. shares compounds with TRPC6 inhibitor. ACh-evoked depolarization. inhibition, % at 10 µM. 43% of 3,300 active. AID 488960, 2010;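 active means fluorescence ratio falls more than 5 SD below the full-stimulation control mean, in both duplicate runs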;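 further: integrated fluorescence ratio of peak minus minimum over baseline after agonist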
TRPC6 act confirm: mouse TRPC6 channel activators, confirmation, HEK293 cells, membrane potential dye, duplicate | shares compounds with TRPC6 inhibitor | HEK293-TRPC6 membrane potential dye fluorescence, FDSS | activation, % at 10 µM | 11% of 2,800 active;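 active means ratio signal rise beyond 5 SD above unstimulated control wells' mean, seen in both duplicate runs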
Hits are given with their value; n = inactive; x = not tested or not shown. Sampled rows, rich in hits. Any-hit rate of the full collection: about 2.3%.

SMILES	TRPC4 potent	TRPC6 activator	TRPC4 inh	TRPC4 agonist	TRPC6 inhibitor	DNA FID counter	HEK293 MPD ctr-2	HEK293 MPD ctr 2-2	TRPC4/MOR mod	TRPC4/MOR inh 2	TRPC6 inh conf	TRPC6 act confirm	others
C/C(=N/NC(=S)Nc1cccc(C)c1)c1cccc([N+](=O)[O-])c1	n	n	n	n	-5.3	n	n	n	n	30%	n	n
O=[N+]([O-])c1cccc(-c2nnc3ccc4ccccc4n23)c1	n	n	n	n	n	n	x	x	x	x	x	x
Cc1nc(N2CCN(C)CC2)c2sc(=S)n(C)c2n1	n	n	n	n	-5.16	n	-157.5%	n	-25.0%	n	n	n
COc1cccc(Nc2ccc(C(=O)O)cc2[N+](=O)[O-])c1	n	n	n	n	n	n	x	x	x	x	x	x
CN1C(=O)C2(OCCCO2)c2ccccc21	n	n	n	n	n	n	x	x	x	x	x	x
COc1ccc(-n2ncc3c(=O)n(CC(=O)NC(C)C)cnc32)cc1	n	n	n	n	n	n	x	x	x	x	x	x
COc1ccccc1OCC(=O)NCCS(=O)(=O)N1CCN(c2ccccc2)CC1	n	n	n	n	-7.5	x	x	x	x	x	n	n	TRPC4 sel inh 2=n;TRPC4 spec=n;HEK293 MPD ctr 2-1=n;HEK293 MPD ctr-1=n
CC(=O)c1ccc(Nc2cc(C)nc3ccccc23)cc1	n	n	n	n	-6.9	n	102%	144%	n	63%	84%	n
Cc1cccc(-c2nc(=S)c3c(n2Cc2ccco2)CCCC3)c1	n	n	n	n	-6.3	n	184%	n	42%	n	n	x
CCn1c(=S)sc2c(=O)n(CC(=O)Nc3cc(OC)ccc3OC)c(C)nc21	n	n	n	n	n	n	x	x	x	x	x	x
CCn1c(=Nc2ccc(N3CCOCC3)cc2)ccc2ccccc21	n	n	n	n	n	n	x	x	x	x	x	x
N#Cc1cc2sc3nnc(-c4ccncc4)n3c2cc1C#N	n	n	n	n	-8.2	n	-368%	86%	-68%	82%	47%	n
c1ccc(Oc2cccc(OCCCCN3CCCC3)c2)cc1	n	n	n	n	-8.6	n	x	x	x	x	n	x	TRPC4 sel inh 2=n;TRPC4 spec=5.8%;HEK293 MPD ctr 2-1=262%;HEK293 MPD ctr-1=5.1%
Nc1nonc1-n1nnc(C(=O)N/N=C/c2ccc(Cl)cc2Cl)c1CN1CCOCC1	n	n	n	n	n	n	x	x	x	x	x	x
COC(=O)C1=NN(C(=O)c2ccc(C)cc2)C(O)(c2ccc(Cl)cc2)C1 (configuration not stated)	n	34	n	102	-6.6	n	421.0%	n	82.0%	n	77.0%	298.5%
CCOC(=O)c1c(C)oc2ccc(O)c(CN3CCCCC3)c12	n	n	n	n	n	n	x	x	x	x	x	x
COc1ccccc1CNC(=O)c1cc(C(C)=O)c[nH]1	n	n	n	n	n	n	x	x	x	x	x	x
CCCCCCn1cc(C(=O)OCC)c(=O)c2cc(F)c(F)cc21	n	n	-6	n	-5.07	n	n	n	n	45.5%	n	n
CCOC(=O)N1CCN(c2c(NCCCN(CC)CC)c(=O)c2=O)CC1	n	n	n	n	n	n	x	x	x	x	x	x
COc1ccc(/C=N/Nc2ccccn2)cc1OC	n	n	n	n	-5.8	n	-121%	n	-22%	36%	n	n
O=C(CSCc1cnn(-c2ccccc2)c1-n1cccc1)NCc1ccccn1	n	n	n	n	-6.3	n	n	n	11%	n	n	x
O=C(CN1CCOCC1)Nc1ccc(Cl)cn1	n	n	n	n	n	n	x	x	x	x	x	x
CCOC(=O)c1c[nH]c2c(C)ccc(Cl)c2c1=O	n	n	n	n	-7.62	n	-303.0%	n	-41.5%	53.0%	60.0%	n
C/C(=N\NC(=O)c1c(C)nc2ccccn12)c1ccc(C(C)(C)C)cc1	n	n	n	n	n	n	x	x	x	x	x	x
COc1ccc[nH]c1=O	n	n	n	n	-6	n	n	n	n	n	n	n
CC1CN(CCCCOc2cccc(Oc3ccccc3)c2)CC(C)O1 (configuration not stated)	n	n	n	n	n	n	x	x	x	x	x	x
Cc1cc(C)n(-c2nc(NCCN(C)C)c3c4c(sc3n2)CCCC4)n1	n	n	n	n	n	n	x	x	x	x	x	x
